Source: ChEMBL document CHEMBL1124291, “New actinomycin D analogues as superior chemotherapeutic agents against primary and advanced colon tumors and colon xenografts in nude mice” (J Med Chem, 1988)
Starred links: 1 amine or outer side, 2 acyl side, 3 side chain; linkers in the order of their positions; H or OH if unused. Positions of bridges follow the written chain, without caps; N, C: chain ends. Non-standard residues stand in square brackets, D forms with d. Residues, ends and D or L forms follow the SMILES beside them. Chains are numbered I, II in the order given. Actinocin(9to1) = Cc1c2oc3c(C)ccc(C(=O)[*:1])c3nc-2c(C(=O)[*:2])c(N)c1=O; NMeV = CN[C@H](C(=O)O)C(C)C; Sar = CNCC(=O)O

Experiments:
B16 [1] = experiment: In vivo antitumor activity against B16 melanoma cells at a optimal dose 300 ug/Kg /inj measured as %ILS (%increase life span); format: functional; settings: Mus musculus
Outline: (§1)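 BDF1 mice in groups of nine were implanted ip on day 0 with 0.2 mL of 1:5 (w/v) B16 melanoma brei; drugs were given ip. Survival is reported as median survival time in days with range, and as %ILS, with survivors counted on day 65 out of total injected.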

B16 [2] = experiment: In vivo antitumor activity against B16 melanoma cells at dose 300 ug/Kg /inj measured as Mean survival time (MST); format: functional, Mus musculus; outline: as §1
MC-38 [3] = experiment: Activity against advanced carcinoma C38 Tumor in CDF1 Mice at dose 0.15 mg/kg measured as % inhibition of tumor; format: functional; settings: Mus musculus
B16 [4] = experiment: In vivo Antitumor activity against B16 melanoma cells at a optimal dose measured as %ILS (%increase life span); format: functional, Mus musculus; outline: as §1
B16 [5] = experiment: In vivo Antitumor activity against B16 melanoma cells at dose 250 ug/Kg /inj measured as Mean survival time (MST); format: functional, Mus musculus; outline: as §1
MC-38 [6] = experiment: Activity against advanced carcinoma C38 Tumor in CDF1 Mice at dose 0.30 mg/kg measured as % inhibition of tumor; format: functional; settings: Mus musculus
MC-38 [7] = experiment: Activity against advanced carcinoma C38 Tumor in CDF1 Mice at dose 0.45 mg/kg measured as % inhibition of tumor; format: functional; settings: Mus musculus
MC-38 [8] = experiment: Activity against advanced carcinoma C38 Tumor in CDF1 Mice at dose 0.60 mg/kg measured as % inhibition of tumor; format: functional; settings: Mus musculus
MC-38 [9] = experiment: Mean survival time of treated /untreated group x100. (number of over 100-day survivors/ number of total mice in the group) at a dose 0.60 mg/kg; format: functional, Mus musculus; settings: dose 0.6 mg/kg
Outline: (§2)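 CDF1 mice were implanted sc on day 0 with colon 38 adenocarcinoma fragments (70 mg) and given iv drug on days 1, 5 and 9. %T/C = median survival of treated / untreated × 100. Number of mice surviving over 100 days / group total is given in parentheses.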

MC-38 [10] = experiment: Mean survival time of treated /untreategroup x100. (number of over 100-day survivors/ number of total mice in the group) at a dose 0.075 mg/kg; format: functional, Mus musculus; outline: as §2
MC-38 [11] = experiment: Mean survival time of treated /untreategroup x100. (number of over 100-day survivors/ number of total mice in the group) at a dose 0.15 mg/kg; format: functional, Mus musculus; outline: as §2
MC-38 [12] = experiment: Mean survival time of treated /untreategroup x100. (number of over 100-day survivors/ number of total mice in the group) at a dose 0.30 mg/kg; format: functional, Mus musculus; settings: dose 0.3 mg/kg; outline: as §2
MC-38 [13] = experiment: Mean survival time of treated /untreategroup x100. (number of over 100-day survivors/ number of total mice in the group) at a dose 0.45 mg/kg; format: functional, Mus musculus; outline: as §2
MC-38 [14] = experiment: Number of toxic deaths/number of mice in a group of non tumored mice treated in parallel with the tumor-bearing mice and observed for 100 days at a dose 0.075 mg/Kg; value given as 0/9; format: functional, Mus musculus
Outline: (§3)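 Non-tumored CDF1 mice were treated in parallel with colon 38 tumor-bearing mice: iv injections on days 1, 5 and 9, groups of nine. Deaths were counted over 100 days of observation and reported as toxic deaths / mice in group.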

MC-38 [15] = experiment: Number of toxic deaths/number of mice in a group of non tumored mice treated in parallel with the tumor-bearing mice and observed for 100 days at a dose 0.15 mg/Kg; value given as 1/9; format: toxicity; settings: mouse, in vivo, 2400 h; outline: as §3
MC-38 [16] = experiment: Number of toxic deaths/number of mice in a group of non tumored mice treated in parallel with the tumor-bearing mice and observed for 100 days at a dose 0.30 mg/Kg; value given as 0/9; format: functional, Mus musculus; outline: as §3
MC-38 [17] = experiment: Number of toxic deaths/number of mice in a group of non tumored mice treated in parallel with the tumor-bearing mice and observed for 100 days at a dose 0.45 mg/Kg; value given as 1/9; format: toxicity; settings: mouse, in vivo, 2400 h; outline: as §3
MC-38 [18] = experiment: Activity against advanced carcinoma C38 Tumor in CDF1 Mice at dose 0.075 mg/kg measured as % inhibition of tumor; format: functional; settings: Mus musculus
MC-38 [19] = experiment: Number of toxic deaths/number of mice in a group of non tumored mice treated in parallel with the tumor-bearing mice and observed for 100 days at a dose 0.60 mg/Kg; value given as 4/9; format: toxicity; settings: mouse, in vivo, 0.6 mg/kg, 2400 h; outline: as §3
HT-29 [20] = experiment: 50% inhibition of incorporationf precursor [3H]thymidine into DNA HT-29 cell lines; format: functional, cell-based; settings: Homo sapiens, HT-29, 2 h
Outline: (§4)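 HT-29 colon carcinoma monolayers, 10^4 cells per well, five wells per concentration. Drug exposure lasted 2 h, with [³H]thymidine and [2-¹⁴C]uridine (0.5 μCi each) added for the last hour. Cells were washed, trypsinized, counted and precipitated onto glass-fiber filters with 10% TCA. Acid-precipitable radioactivity was measured. IC50 is the concentration inhibiting 50% of incorporation; data are averages of replicate experiments.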

P388 [21] = experiment: 50% inhibition of incorporation of precursor [3H]thymidine into DNA P388 cell lines; format: functional, cell-based; settings: Mus musculus, P388, 2 h
P388 [22] = experiment: 50% inhibition of incorporation precursor [14C]uridine into RNA P388 cell lines; format: functional, cell-based; settings: Mus musculus
Rattus norvegicus [23] = species on record: Rattus norvegicus; experiment: Percent of the unconverted metabolite from incubation mixture containing rat microsomes; format: functional
Outline: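 Tritiated analogues were incubated with two systems. (T) sonicated P388 cell homogenates, 37 °C for 16 h. (M) liver microsomes from phenobarbital-induced rats, 6 h with an NADPH-generating system (glucose-6-phosphate dehydrogenase plus glucose 6-phosphate). Metabolites and water-soluble conjugates were isolated, separated by HPLC and expressed as percentages.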

Rattus norvegicus [24] = species on record: Rattus norvegicus; experiment: DNA-cleaving ability expressed as % of closed circular pBR322 DNA cleaved at 10 uM conc; format: functional
Outline: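 pBR322 DNA (200 μM nucleotides) in 10 mM Tris·HCl pH 7.8 and 50 mM NaCl, with 4 mM Na₂S₂O₄ and 100 μM FeCl₂. Incubated with drug for 1 h at 20 °C, kept air-saturated. Supercoiled and open-circular forms were separated by agarose gel electrophoresis, stained with ethidium bromide and quantitated by densitometry. % cleaved was calculated from the open- and closed-circular amounts.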

Rattus norvegicus [25] = species on record: Rattus norvegicus; experiment: The formation of adrenochrome from epinephrine in the absence of SOD(super oxide dismutase); format: functional
Outline: (§5)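 Drug-stimulated superoxide generation with rat liver microsomal enzymes and NADPH as cofactor. NADPH oxidation was read at 340 nm. Adrenochrome formed from epinephrine was read at 480 nm, with or without superoxide dismutase. % stimulation = [(drug-stimulated rate − basal rate)/basal rate] × 100. Values are mean ± standard error of triplicate analyses.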

Rattus norvegicus [26] = species on record: Rattus norvegicus; experiment: The formation of adrenochrome from epinephrine in the presence of SOD(super oxide dismutase); + denotes ' Inhibited'; format: functional; outline: as §5
Rattus norvegicus [27] = species on record: Rattus norvegicus; experiment: Stimulation of NADPH oxidation in the presence of rat liver microsomes; format: functional; outline: as §5
HT-29 [28] = experiment: 50% inhibition of incorporationf precursor [3H]thymidine into RNA HT-29 cell lines; format: functional, cell-based; settings: Homo sapiens, HT-29, 2 h; in the assay text read “[14C]uridine” for “[3H]thymidine”; outline: as §4
pBR322 plasmid DNA = experiment: DNA-cleaving ability expressed as % of closed circular pBR322 DNA cleaved at 100 uM conc
P388 (Mus musculus) = experiment: Percent of the unconverted metabolite from incubation mixture containing tumor cell homogenate(T)
P388 [29] = experiment: Antitumor activity in P388/ADR (adriamycin resistant), in male BDF1 mice measured as optimal dose at dose
P388 [30] = experiment: Antitumor activity in P388/S(AMD sensitive) in male BDF1 mice measured as optimal dose at dose 0.075-2.5 mg/kg/injection, ip
P388 [31] = experiment: Antitumor activity against P388/S (AMD sensitive) in male BDF1 mice measured as optimal dose at dose 1.0-5.0 mg/Kg/inj, ip
P388 [32] = experiment: Antitumor activity against P388/ADR (adriamycin resistant), in male BDF1 mice measured as optimal dose at dose 1.0-5.0 mg/Kg/inj, ip

## Cc1nc2c(C(=O)N[C@@H]3C(=O)N[C@H](C(C)C)C(=O)N4CCC[C@H]4C(=O)N(C)CC(=O)N(C)[C@@H](C(C)C)C(=O)O[C@@H]3C)c3nc4c(C(=O)N[C@@H]5C(=O)N[C@H](C(C)C)C(=O)N6CCC[C@H]6C(=O)N(C)CC(=O)N(C)[C@@H](C(C)C)C(=O)O[C@@H]5C)c(N)c(=O)c(C)c-4oc3c(C)c2o1
B16 [1]
  ILS at 0.3 mg/kg: 124%
B16 [2]
  MST: 65

## Cc1c2oc3c(C)ccc(C(=O)N[C@@H]4C(=O)N[C@H](C(C)C)C(=O)N5CCC[C@H]5C(=O)N(C)CC(=O)N(C)[C@@H](C(C)C)C(=O)O[C@@H]4C)c3nc-2c(C(=O)N[C@@H]2C(=O)N[C@H](C(C)C)C(=O)N3CCC[C@H]3C(=O)N(C)CC(=O)N(C)[C@@H](C(C)C)C(=O)O[C@@H]2C)c(N)c1=O [DACTINOMYCIN] (I: T[dV]P[Sar][NMeV] / II: T[dV]P[Sar][NMeV]; ester I:1-I:C, II:1-II:C; linker I:N-II:N via Actinocin(9to1))
MC-38 [3]
  inhibition in vivo at 0.15 mg/kg: 30%
B16 [4]
  ILS: 48%
B16 [5]
  MST: 43
MC-38 [6]
  inhibition in vivo at 0.3 mg/kg: 67%
MC-38 [7]
  inhibition in vivo at 0.45 mg/kg: 83%
MC-38 [8]
  inhibition in vivo at 0.6 mg/kg: 89%
MC-38 [9]
  T/C: 103%
MC-38 [10]
  T/C: 100%
MC-38 [11]
  T/C: 107%
MC-38 [12]
  T/C: 134%
MC-38 [13]
  T/C: 170%
MC-38 [14]
  Toxic deaths: 0
MC-38 [15]
  Toxic deaths: 1
MC-38 [16]
  Toxic deaths: 0
MC-38 [17]
  Toxic deaths: 1
MC-38 [18]
  inhibition in vivo at 0.075 mg/kg: 30%
MC-38 [19]
  Toxic deaths: 4
HT-29 [20]
  IC50: 900 nM
P388 [21]
  IC50: 1100 nM
P388 [22]
  IC50: 50 nM
Rattus norvegicus [23]
  Activity: 100%
Rattus norvegicus [24]
  Activity: 10%
Rattus norvegicus [25]
  Adrenochrome formation: 2.29 nM min-1 (mg of protein)-1
Rattus norvegicus [26]
  Adrenochrome formation: Inhibited
Rattus norvegicus [27]
  NADPH oxidation (nM min-1 (mg of protein)-1): 10
HT-29 [28]
  IC50: 100 nM
pBR322 plasmid DNA
  Activity: 22%
P388 (Mus musculus)
  Activity: 100%
P388 [29]
  optimal dose: 0.25 mg/kg
P388 [30]
  optimal dose: 0.25 mg/kg

## CO[C@@]12[C@H](COC(N)=O)C3=C(C(=O)C(C)=C(N)C3=O)N1C[C@@H]1N[C@@H]12 [MITOMYCIN]
P388 [31]
  optimal dose: 3 mg/kg
P388 [32]
  optimal dose: 3 mg/kg
